Data published in ChEMBL document CHEMBL4706541, “Design and synthesis of 1H-indazole-3-carboxamide derivatives as potent and selective PAK1 inhibitors with anti-tumour migration and invasion activities” (Eur J Med Chem, 2020).
pIC50: −log10 of the molar value.

Columns and labels:
[1] = biological target: T1, Serine/threonine-protein kinase PAK 1 (Homo sapiens, UniProt Q13153); assay: Inhibition of full length recombinant human N-terminal GST/His6-tagged PAK1 expressed in sf9 insect cells using tetra LRRWSLG as substrate preincubated for 20 min followed by [gamma33P]ATP addition and measured after 120 mins by Hotspot assay
T1 sequence (Q13153 whole entry): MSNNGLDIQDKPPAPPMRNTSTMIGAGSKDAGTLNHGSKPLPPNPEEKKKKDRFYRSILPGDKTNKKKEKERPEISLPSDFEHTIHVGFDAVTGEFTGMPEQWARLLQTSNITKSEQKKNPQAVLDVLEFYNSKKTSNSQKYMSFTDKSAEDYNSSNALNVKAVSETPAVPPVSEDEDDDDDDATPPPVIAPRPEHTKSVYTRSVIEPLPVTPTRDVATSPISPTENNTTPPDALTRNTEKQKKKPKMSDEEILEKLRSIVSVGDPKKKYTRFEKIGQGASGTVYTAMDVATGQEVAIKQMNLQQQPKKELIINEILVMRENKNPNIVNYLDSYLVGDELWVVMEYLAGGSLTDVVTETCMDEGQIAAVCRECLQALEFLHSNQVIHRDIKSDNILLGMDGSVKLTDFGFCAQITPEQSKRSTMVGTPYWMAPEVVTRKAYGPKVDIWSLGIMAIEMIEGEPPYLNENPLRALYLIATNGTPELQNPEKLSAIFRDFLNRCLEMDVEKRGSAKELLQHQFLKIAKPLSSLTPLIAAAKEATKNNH

MDA-MB-231 = assay: Antiproliferative activity against human MDA-MB-231 cells assessed as growth inhibition at 1 uM after 72 hrs by Cell Titer-Glo assay relative to control; format: functional; conditions: read-out: GI
Outline: (§1)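 Cells kept at 37 °C in 5% CO2 and plated at 4000 per well. Treated with compound for 72 h. Viability read by CellTiter-Glo luminescence. Each compound run in duplicate, data as means ± SD.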

HCT-116 = assay: Antiproliferative activity against human HCT-116 cells assessed as growth inhibition at 1 uM after 72 hrs by Cell Titer-Glo assay relative to control; format: functional; conditions: read-out: GI; outline: as §1
[2] = biological target: T1, Serine/threonine-protein kinase PAK 1; assay: Inhibition of PAK1 (unknown origin)
[3] = biological target: Serine/threonine-protein kinase PAK 4 (Homo sapiens, UniProt O96013); assay: Inhibition of full length recombinant human N-terminal GST/His6-tagged PAK4 expressed in baculovirus infected sf9 insect cells using tetra LRRWSLG as substrate preincubated for 20 min followed by [gamma33P]ATP addition and measured after 120 mins by Hotspot assay
Serine/threonine-protein kinase PAK 4, sequence (O96013 whole entry): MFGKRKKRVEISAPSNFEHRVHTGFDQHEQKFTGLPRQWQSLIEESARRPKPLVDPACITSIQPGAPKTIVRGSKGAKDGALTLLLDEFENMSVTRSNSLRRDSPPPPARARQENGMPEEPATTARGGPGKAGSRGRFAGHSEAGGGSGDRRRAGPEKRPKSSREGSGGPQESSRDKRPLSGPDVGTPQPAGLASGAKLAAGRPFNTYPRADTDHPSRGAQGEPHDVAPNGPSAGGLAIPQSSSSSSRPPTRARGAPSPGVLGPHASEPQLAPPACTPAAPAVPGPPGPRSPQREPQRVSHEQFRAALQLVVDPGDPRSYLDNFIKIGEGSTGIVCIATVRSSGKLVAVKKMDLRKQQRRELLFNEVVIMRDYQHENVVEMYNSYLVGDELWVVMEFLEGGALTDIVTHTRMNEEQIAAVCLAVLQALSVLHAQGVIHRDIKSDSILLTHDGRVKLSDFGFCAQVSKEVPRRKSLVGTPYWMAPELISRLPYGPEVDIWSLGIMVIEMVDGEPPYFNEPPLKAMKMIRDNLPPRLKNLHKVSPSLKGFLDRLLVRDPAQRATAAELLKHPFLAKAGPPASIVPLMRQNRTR

Homo sapiens = species: Homo sapiens; assay: Selectivity index ratio of IC50 for inhibition of human PAK4 to IC50 for human PAK1
Outline: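 Compound tested from 10 µM in 3-fold serial dilutions in the HotSpot radiometric assay, with 20 min preincubation, 10 µM ATP/33P-ATP and 120 min at 25 °C. Filter-binding gives IC50. Selectivity is expressed as the PAK4 IC50 divided by the PAK1 IC50.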

[4] = biological target: Voltage-gated inwardly rectifying potassium channel KCNH2 (Homo sapiens, UniProt Q12809); assay: Inhibition of human ERG
Voltage-gated inwardly rectifying potassium channel KCNH2, sequence (Q12809 whole entry): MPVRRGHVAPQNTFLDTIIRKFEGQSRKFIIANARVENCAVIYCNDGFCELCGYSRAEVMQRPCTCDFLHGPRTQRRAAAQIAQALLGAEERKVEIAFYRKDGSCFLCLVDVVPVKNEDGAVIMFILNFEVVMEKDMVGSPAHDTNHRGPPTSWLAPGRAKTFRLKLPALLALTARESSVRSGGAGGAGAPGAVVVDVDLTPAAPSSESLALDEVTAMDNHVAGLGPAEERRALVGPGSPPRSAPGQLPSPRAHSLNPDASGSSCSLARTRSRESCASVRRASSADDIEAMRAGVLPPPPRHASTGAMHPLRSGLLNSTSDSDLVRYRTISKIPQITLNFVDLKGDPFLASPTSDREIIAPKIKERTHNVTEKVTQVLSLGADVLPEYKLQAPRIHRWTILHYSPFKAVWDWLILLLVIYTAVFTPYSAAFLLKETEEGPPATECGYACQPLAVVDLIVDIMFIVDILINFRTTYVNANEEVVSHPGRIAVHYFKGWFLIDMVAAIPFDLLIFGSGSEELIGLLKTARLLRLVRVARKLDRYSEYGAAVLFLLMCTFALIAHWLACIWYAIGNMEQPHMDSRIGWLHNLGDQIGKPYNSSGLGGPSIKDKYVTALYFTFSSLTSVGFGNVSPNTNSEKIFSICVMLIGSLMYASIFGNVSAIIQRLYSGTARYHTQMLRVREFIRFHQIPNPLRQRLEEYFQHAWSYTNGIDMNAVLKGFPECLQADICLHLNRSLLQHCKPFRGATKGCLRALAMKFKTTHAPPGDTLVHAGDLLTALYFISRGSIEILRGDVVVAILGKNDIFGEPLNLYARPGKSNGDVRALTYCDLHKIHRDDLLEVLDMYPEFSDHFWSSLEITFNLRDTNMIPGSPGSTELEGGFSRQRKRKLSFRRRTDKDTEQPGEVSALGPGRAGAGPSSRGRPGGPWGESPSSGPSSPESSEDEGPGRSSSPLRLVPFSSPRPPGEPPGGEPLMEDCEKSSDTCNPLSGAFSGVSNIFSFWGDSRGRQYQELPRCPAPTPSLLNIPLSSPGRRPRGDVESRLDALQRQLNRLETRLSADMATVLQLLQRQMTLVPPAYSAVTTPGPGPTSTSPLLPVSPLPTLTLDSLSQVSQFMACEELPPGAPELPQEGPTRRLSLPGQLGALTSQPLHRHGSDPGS

Compound	pIC50 [1]	inhibition of growth at 1 µM (MDA-MB-231) [%]	inhibition of growth at 1 µM (HCT-116) [%]	pIC50 [2]	pIC50 [3]	Ratio IC50 (Homo sapiens)	pIC50 [4]
CNC(=O)c1n[nH]c2cc(-c3ccc(-c4cccc(C)n4)cc3Cl)ccc12	7.28	8.12	7.16	–	–	–	–
CNC(=O)c1n[nH]c2cc(-c3ccccc3Cl)ccc12	5.30	–	–	5.30	–	–	–
CNC(=O)c1n[nH]c2cc(-c3ccc(-n4cccc(C)c4=O)cc3Cl)ccc12	7.80	13.2	17.2	–	< 5.00	–	–
O=C(NCC1CC1)c1n[nH]c2cc(-c3ccc(-n4ccccc4=O)cc3Cl)ccc12	6.23	–	–	–	–	–	–
Cc1cccn(-c2ccc(-c3ccc4c(C(=O)NCC5CCOCC5)n[nH]c4c3)c(Cl)c2)c1=O	7.38	9.45	16.2	–	–	–	–
Cc1cccc(-c2ccc(-c3ccc4c(C(=O)NCC5CC5)n[nH]c4c3)c(Cl)c2)n1	6.64	–	–	–	–	–	–
Cc1cccn(-c2ccc(-c3ccc4c(C(=O)Nc5ccncc5)n[nH]c4c3)c(Cl)c2)c1=O	7.80	6.59	4.41	–	–	–	–
Cc1cccn(-c2ccc(-c3ccc4c(C(=O)NC5CCN(C)CC5)n[nH]c4c3)c(Cl)c2)c1=O	6.84	–	–	–	–	–	–
Cc1cccn(-c2ccc(-c3ccc4c(C(=O)N5CCOCC5)n[nH]c4c3)c(Cl)c2)c1=O	< 5.00	–	–	–	–	–	–
CNC(=O)c1n[nH]c2cc(-c3ccc(-n4ccccc4=O)cc3Cl)ccc12	6.48	–	–	–	–	–	–
Cc1cccn(-c2ccc(-c3ccc4c(C(=O)NCCc5ccncc5)n[nH]c4c3)c(Cl)c2)c1=O	7.68	8.42	15.3	–	–	–	–
CCNC(=O)c1n[nH]c2cc(-c3ccc(-n4cccc(C)c4=O)cc3Cl)ccc12	7.35	10.2	9.37	–	< 5.00	> 200	4.04
Cc1cccn(-c2ccc(-c3ccc4c(C(=O)NCCO)n[nH]c4c3)c(Cl)c2)c1=O	7.18	17.4	19.2	–	–	–	–
Cc1cccn(-c2ccc(-c3ccc4c(C(=O)NCC5CCN(C)CC5)n[nH]c4c3)c(Cl)c2)c1=O	7.66	18.4	20.1	–	–	–	–
Cc1cncc(-c2ccc(-c3ccc4c(C(=O)NCC5CC5)n[nH]c4c3)c(Cl)c2)n1	6.11	–	–	–	–	–	–
Cc1cccn(-c2ccc(-c3ccc4c(C(=O)NC5CCOCC5)n[nH]c4c3)c(Cl)c2)c1=O	6.13	19.2	7.91	–	–	–	–
CN[C@@H]1C[C@H]2O[C@@](C)([C@@H]1OC)n1c3ccccc3c3c4c(c5c6ccccc6n2c5c31)C(=O)NC4	–	–	–	–	–	–	4.04
Cc1nc(Nc2n[nH]c3c2CN(C(=O)N[C@H](CN(C)C)c2ccccc2)C3(C)C)c2sccc2n1 [PF-03758309]	–	62.6	83.2	–	–	–	4.39
COCCNC(=O)c1n[nH]c2cc(-c3ccc(-n4cccc(C)c4=O)cc3Cl)ccc12	7.15	3.07	10.3	–	–	–	–
Cc1cccn(-c2ccc(-c3ccc4c(C(=O)N5CCCC5)n[nH]c4c3)c(Cl)c2)c1=O	< 5.00	–	–	–	–	–	–
Cc1cccn(-c2ccc(-c3ccc4c(C(=O)NCc5ccccc5)n[nH]c4c3)c(Cl)c2)c1=O	7.04	9.66	13.2	–	–	–	–
Cc1cccn(-c2ccc(-c3ccc4c(C(=O)NCC5CC5)n[nH]c4c3)c(Cl)c2)c1=O	7.47	6.87	10.8	–	< 5.00	–	–
CNC(=O)c1n[nH]c2cc(-c3ccc(-c4cncc(C)n4)cc3Cl)ccc12	6.80	15.3	11.5	–	–	–	–
